Laboratory results from ChEMBL document CHEMBL4342513, “Implementation of the CYP Index for the Design of Selective Tryptophan-2,3-dioxygenase Inhibitors” (ACS Med Chem Lett, 2020).
≈ marks a conversion by molar mass, not a printed value. One block for each compound: values may come before it.

How the values were obtained:
[1] = Clearance in mouse liver microsomes; format: ADME, Microsome
Summary of the method: (§1)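 Clearance was measured in liver microsome incubations from human, rat and mouse. It is expressed as scaled clearance in mL/min/kg.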

[2] = species on record: Homo sapiens; assay: Selectivity index, ratio of EC50 for inhibition of IDO1 in human A172 cells in presence of IFNgamma to EC50 for inhibition of TDO in human SW48 cells; format: cell-based
[3] = Lipophilicity, log D of compound at pH 7.4; format: physicochemical; conditions: buffer
[4] = Clearance in rat liver microsomes; format: ADME, Microsome; summary of the method: as §1
[5] = Clearance in human liver microsomes; format: ADME, Microsome; summary of the method: as §1
[6] = target: T1, Tryptophan 2,3-dioxygenase (Homo sapiens, UniProt P48775); assay: Inhibition of recombinant human TDO using L-tryptophan as substrate preincubated for 5 mins followed by substrate addition and measured after 15 mins by RapidFire-Mass spectrometry
T1 sequence (P48775 whole entry): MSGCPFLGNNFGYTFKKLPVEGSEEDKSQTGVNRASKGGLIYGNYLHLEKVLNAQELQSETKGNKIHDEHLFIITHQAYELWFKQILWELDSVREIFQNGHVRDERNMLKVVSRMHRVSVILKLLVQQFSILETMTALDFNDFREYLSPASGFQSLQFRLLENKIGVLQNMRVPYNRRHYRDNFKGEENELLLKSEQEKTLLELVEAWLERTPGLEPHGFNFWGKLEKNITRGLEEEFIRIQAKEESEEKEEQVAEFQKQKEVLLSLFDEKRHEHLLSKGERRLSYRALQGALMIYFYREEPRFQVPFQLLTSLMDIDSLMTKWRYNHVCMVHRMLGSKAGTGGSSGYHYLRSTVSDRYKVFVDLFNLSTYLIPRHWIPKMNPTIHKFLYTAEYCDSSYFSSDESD

[7] = target: Indoleamine 2,3-dioxygenase 1 (Homo sapiens, UniProt P14902); assay: Inhibition of IDO1 in human A172 cells after 24 hrs in presence of IFNgamma by NFK green reagent based assay; format: cell-based
Chain of Indoleamine 2,3-dioxygenase 1 (P14902 whole entry): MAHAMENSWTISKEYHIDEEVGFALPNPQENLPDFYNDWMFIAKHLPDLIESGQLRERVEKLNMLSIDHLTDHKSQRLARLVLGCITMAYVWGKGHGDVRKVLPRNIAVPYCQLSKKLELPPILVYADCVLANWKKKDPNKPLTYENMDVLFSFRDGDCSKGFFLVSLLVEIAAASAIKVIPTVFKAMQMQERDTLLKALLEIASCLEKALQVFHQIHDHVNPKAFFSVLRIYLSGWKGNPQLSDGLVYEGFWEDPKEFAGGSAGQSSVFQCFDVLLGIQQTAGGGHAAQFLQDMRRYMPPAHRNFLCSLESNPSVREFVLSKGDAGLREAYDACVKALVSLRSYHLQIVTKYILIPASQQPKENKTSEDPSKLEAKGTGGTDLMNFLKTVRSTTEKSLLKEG

[8] = target: T1, Tryptophan 2,3-dioxygenase; assay: Inhibition of TDO in human SW48 cells after 24 hrs by NFK green reagent based assay; format: cell-based
[9] = target: Cytochrome P450 3A4 (Homo sapiens, UniProt P08684); assay: Inhibition of CYP3A4 (unknown origin); format: ADME
Chain of Cytochrome P450 3A4 (P08684 whole entry): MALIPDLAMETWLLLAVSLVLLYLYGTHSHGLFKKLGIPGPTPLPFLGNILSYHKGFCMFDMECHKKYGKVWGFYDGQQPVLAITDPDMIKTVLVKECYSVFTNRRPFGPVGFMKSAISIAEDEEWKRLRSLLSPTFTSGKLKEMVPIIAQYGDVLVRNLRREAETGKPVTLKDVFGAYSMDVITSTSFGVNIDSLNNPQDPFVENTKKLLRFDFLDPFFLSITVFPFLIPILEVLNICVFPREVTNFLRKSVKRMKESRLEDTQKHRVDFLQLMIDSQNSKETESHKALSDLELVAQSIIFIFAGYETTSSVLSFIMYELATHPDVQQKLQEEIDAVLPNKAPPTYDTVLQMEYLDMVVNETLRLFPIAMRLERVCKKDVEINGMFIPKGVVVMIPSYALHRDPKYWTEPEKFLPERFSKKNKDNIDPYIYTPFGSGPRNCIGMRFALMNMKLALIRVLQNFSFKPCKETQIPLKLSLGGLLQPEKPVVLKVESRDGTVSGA

[10] = species on record: Homo sapiens; assay: Selectivity index, ratio of IC50 for inhibition of CYP3A4 (unknown origin) to EC50 for inhibition of EC50 for inhibition of TDO in human SW48 cells; format: cell-based
[11] = Volume of distribution at steady state in mouse; format: ADME, organism-based; conditions: in vivo, read-out: Vdss
[12] = tested on: Mus musculus; assay: In vivo inhibition of TDO in mouse assessed as blood tryptophan levels by measuring Cmax at 30 mg/kg (reference value: 340 microM); format: functional, organism-based; parameters: dose 30 mg/kg
Summary of the method: (§2)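 Mouse pharmacodynamic study with escalating doses up to 100 mg/kg and a vehicle-treated comparison group. Blood tryptophan concentration was followed over time.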

[13] = tested on: Mus musculus; assay: In vivo inhibition of TDO in mouse assessed as blood tryptophan levels by measuring AUC at 10 mg/kg (reference value: 570 microM.hr); format: functional, organism-based; summary of the method: as §2
[14] = tested on: Mus musculus; assay: In vivo inhibition of TDO in mouse assessed as blood tryptophan levels by measuring Cmax at 100 mg/kg (reference value: 340 microM); format: functional, organism-based; parameters: dose 100 mg/kg; summary of the method: as §2
[15] = Protein binding in mouse plasma assessed as unbound fraction; format: ADME, cell-free
[16] = Cmax in mouse at 10 mg/kg; format: ADME, organism-based; parameters: dose 10 mg/kg; conditions: in vivo
[17] = Unbound clearance in mouse plasma; format: ADME, cell-free
[18] = Oral bioavailability in mouse at 1 mg/kg dosed as cassette formulation; format: ADME, organism-based; conditions: in vivo
[19] = AUC (infinity) in mouse at 10 mg/kg; format: ADME, organism-based; parameters: dose 10 mg/kg, time infinity; conditions: in vivo
[20] = tested on: Mus musculus; assay: In vivo inhibition of TDO in mouse assessed as blood tryptophan levels by measuring AUC at 30 mg/kg (reference value: 570 microM.hr); format: functional, organism-based; summary of the method: as §2
[21] = AUC (infinity) in mouse at 30 mg/kg; format: ADME, organism-based; parameters: dose 30 mg/kg, time infinity; conditions: in vivo
[22] = Cmax in mouse at 100 mg/kg; format: ADME, organism-based; parameters: dose 100 mg/kg; conditions: in vivo
[23] = Cmax in mouse at 30 mg/kg; format: ADME, organism-based; parameters: dose 30 mg/kg; conditions: in vivo
[24] = Clearance in iv dosed mouse plasma; format: ADME, organism-based
Summary of the method: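 Compounds were given to mice as discrete (single-compound) intravenous doses. Plasma clearance (CLp) is expressed in mL/min/kg.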

[25] = AUC (infinity) in mouse at 100 mg/kg; format: ADME, organism-based; parameters: dose 100 mg/kg, time infinity; conditions: in vivo
[26] = tested on: Mus musculus; assay: In vivo inhibition of TDO in mouse assessed as blood tryptophan levels by measuring Cmax at 10 mg/kg (reference value: 340 microM); format: functional, organism-based; parameters: dose 10 mg/kg; summary of the method: as §2
[27] = AUC (infinity) in mouse; format: ADME, organism-based; parameters: time infinity; conditions: in vivo
[28] = Apparent permeability across apical to basolateral side in MDCK cells; format: ADME, cell-based, Canis lupus familiaris; conditions: dog
[29] = Half life in mouse; format: ADME, organism-based; conditions: in vivo
[30] = Kinetic solubility of compound; format: physicochemical; conditions: read-out: Kinetic_solubility
[31] = tested on: Mus musculus; assay: In vivo inhibition of TDO in mouse assessed as blood tryptophan levels by measuring AUC at 100 mg/kg (reference value: 570 microM.hr); format: functional, organism-based; summary of the method: as §2
[32] = Oral bioavailability in mouse at 5 mg/kg; format: ADME, organism-based; conditions: in vivo
[33] = target: T1, Tryptophan 2,3-dioxygenase; assay: Inhibition of TDO (unknown origin)

Compound: OCCC1c2ccccc2-n2cncc21 (configuration not stated)
IC50 [6]: 0.06 µM

Compound: O[C@@H]1c2ccccc2CC[C@H]1[C@H]1c2ccccc2-c2cncn21
EC50 [7]: 0.24 µM | CLhep predicted [1]: 4.5 L/h/kg | CLhep predicted [4]: 2.82 L/h/kg | CLhep predicted [5]: 0.66 L/h/kg

Compound: C[C@H]([C@H](O)c1ccccc1)[C@H]1c2ccccc2-c2cncn21
EC50 [8]: ≤ 0.032 µM

Compound: OCCn1c2ccccc2n2cnnc12
IC50 [6]: 17 µM

Compound: CS(=O)(=O)c1ccc2c(c1)CC[C@@H]([C@H]1c3ccccc3-c3cncn31)[C@@H]2O
IC50 [9]: 2.8 µM | EC50 [7]: 1.3 µM | CLhep predicted [1]: 4.86 L/h/kg | Ratio EC50 [2]: 20 | Ratio IC50/EC50 [10]: 43 | EC50 [8]: 0.065 µM | CLhep predicted [4]: 2.76 L/h/kg | CLhep predicted [5]: 0.414 L/h/kg

Compound: O[C@@H]1c2cnccc2CC[C@H]1[C@H]1c2ccccc2-c2cncn21
Vd [11]: 1.4 L/kg | Cmax [12]: 560 µM | AUC [13]: 139000 ng·h/mL | IC50 [9]: 2.4 µM | EC50 [7]: 1.4 µM | Cmax [14]: 540 µM | fraction unbound [15]: 0.07 | Cmax [16]: 4.1 µM | CLhep predicted [1]: 4.26 L/h/kg | Ratio EC50 [2]: 28 | CL free [17]: 24.6 L/h/kg | bioavailability [18]: 68% | Ratio IC50/EC50 [10]: 48 | AUC(0-inf) [19]: 5 µM·h | EC50 [8]: 0.05 µM | AUC [20]: 229000 ng·h/mL | AUC(0-inf) [21]: 35 µM·h | Cmax [22]: 70 µM | Cmax [23]: 21.2 µM | CLhep predicted [4]: 2.28 L/h/kg | clearance [24]: 1.74 L/h/kg | AUC(0-inf) [25]: 210 µM·h | Cmax [26]: 420 µM | AUC(0-inf) [27]: 0.34 µM·h | Papp A→B [28]: 110 nm/s | half-life [29]: 37.2 min | CLhep predicted [5]: 0.414 L/h/kg | solubility kinetic [30]: 139 µM (≈ 42.2 µg/mL) | AUC [31]: 404000 ng·h/mL | bioavailability [32]: 78%

Compound: OCCC1c2ccccc2-c2cnsc21 (configuration not stated)
IC50 [6]: 7 µM

Compound: O[C@H](C[C@H]1c2c(F)cccc2-c2cncn21)[C@H]1CC[C@H](O)CC1 [NAVOXIMOD]
EC50 [33]: 2 µM

More lines, main results first:

CLhep predicted [1]: 4.44 L/h/kg | logD [3]: 3.7 | CLhep predicted [4]: 2.7 L/h/kg | CLhep predicted [5]: 0.9 L/h/kg
Compound: c1ccc2c(c1)-c1cncn1[C@H]2C1CCCCC1
Ratio EC50 [2]: 13

EC50 [7]: 0.72 µM | CLhep predicted [1]: 3.72 L/h/kg | EC50 [8]: 0.05 µM | logD [3]: 2.7 | CLhep predicted [4]: 2.22 L/h/kg | CLhep predicted [5]: 0.582 L/h/kg
Compound: O[C@@H]1CCCC[C@H]1[C@H]1c2ccccc2-c2cncn21
Ratio EC50 [2]: 14

CLhep predicted [1]: 4.8 L/h/kg | logD [3]: 2.8 | CLhep predicted [4]: 2.7 L/h/kg | CLhep predicted [5]: 1.08 L/h/kg
Compound: O[C@@H](C[C@H]1c2ccccc2-c2cncn21)C1CCCCC1

EC50 [7]: > 25 µM | EC50 [8]: 3 µM | logD [3]: 1.1
Compound: CC(=O)N1CC[C@@H]([C@H]2c3ccccc3-c3cncn32)[C@H](O)C1
Ratio EC50 [2]: > 8

IC50 [9]: 0.65 µM | EC50 [7]: 2.9 µM | logD [3]: 1.5
Compound: O[C@@H]1CCOC[C@H]1[C@H]1c2ccccc2-c2cncn21
Ratio EC50 [2]: 14 | Ratio IC50/EC50 [10]: 3.1

EC50 [7]: 1.4 µM | CLhep predicted [1]: 3.54 L/h/kg | EC50 [8]: 0.036 µM | logD [3]: 1.7 | CLhep predicted [4]: 1.62 L/h/kg | CLhep predicted [5]: 0.354 L/h/kg
Compound: O[C@@H]1CC[C@H]1[C@H]1c2ccccc2-c2cncn21
Ratio EC50 [2]: 67

EC50 [7]: 2.2 µM | CLhep predicted [1]: 3.54 L/h/kg | EC50 [8]: 0.07 µM | logD [3]: 2.2 | CLhep predicted [4]: 2.1 L/h/kg | CLhep predicted [5]: 0.3 L/h/kg
Compound: O[C@@H]1CCC[C@H]1[C@H]1c2ccccc2-c2cncn21
Ratio EC50 [2]: 31

EC50 [7]: 20 µM | logD [3]: 1.4
Compound: CN1CC[C@@H]([C@H]2c3ccccc3-c3cncn32)[C@H](O)C1
Ratio EC50 [2]: 14

IC50 [9]: 3.3 µM | EC50 [7]: 13 µM | CLhep predicted [1]: 2.76 L/h/kg | EC50 [8]: 0.38 µM | CLhep predicted [4]: 1.14 L/h/kg | CLhep predicted [5]: < 0.234 L/h/kg
Compound: Cn1ncc2c1CC[C@@H]([C@H]1c3ccccc3-c3cncn31)[C@@H]2O
Ratio EC50 [2]: 34 | Ratio IC50/EC50 [10]: 9
